Laboratory results published in ChEMBL document CHEMBL2169867, “Novel β-amino acid derivatives as inhibitors of cathepsin A” (J Med Chem, 2012).
Each block holds one compound with its values, some of them ahead of it. Activity calls are given as the source filed them. No cut-off for these calls is given here.

Legend:
Neprilysin = Neprilysin (Homo sapiens, UniProt P08473); assay: Inhibition of human recombinant NEP using Mca-RPPGFSAFK(Dnp)-OH as substrate incubated for 15 mins prior to substrate addition measured after 20 to 30 mins by fluorimetric analysis
Neprilysin, sequence (P08473 whole entry): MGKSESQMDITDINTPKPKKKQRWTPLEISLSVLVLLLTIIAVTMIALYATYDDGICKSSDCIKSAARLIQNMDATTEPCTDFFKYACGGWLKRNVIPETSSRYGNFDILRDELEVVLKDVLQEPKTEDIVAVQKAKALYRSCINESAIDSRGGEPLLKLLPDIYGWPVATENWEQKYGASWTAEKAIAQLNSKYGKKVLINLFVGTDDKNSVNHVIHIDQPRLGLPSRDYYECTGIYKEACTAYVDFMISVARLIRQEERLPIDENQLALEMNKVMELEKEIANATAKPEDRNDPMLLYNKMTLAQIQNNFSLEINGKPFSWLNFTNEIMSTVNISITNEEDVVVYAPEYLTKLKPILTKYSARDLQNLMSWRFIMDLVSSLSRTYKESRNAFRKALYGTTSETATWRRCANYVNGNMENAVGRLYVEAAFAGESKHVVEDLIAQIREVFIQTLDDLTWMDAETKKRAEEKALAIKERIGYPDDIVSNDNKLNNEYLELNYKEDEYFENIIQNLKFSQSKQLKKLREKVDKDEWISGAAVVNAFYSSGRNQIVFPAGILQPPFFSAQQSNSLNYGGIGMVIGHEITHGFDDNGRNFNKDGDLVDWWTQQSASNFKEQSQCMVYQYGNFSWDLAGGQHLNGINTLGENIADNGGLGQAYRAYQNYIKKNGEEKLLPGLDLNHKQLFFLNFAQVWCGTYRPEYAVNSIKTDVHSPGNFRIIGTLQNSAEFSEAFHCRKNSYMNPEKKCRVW
Procedure, shortened: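 Recombinant human NEP and inhibitor preincubated 15 min at room temperature in reaction buffer, then substrate added. Fluorescence read after 20-30 min at room temperature. % inhibition and IC50 calculated against internal high and low controls.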

[1] = target: T1, Lysosomal protective protein (Homo sapiens, UniProt P10619); assay: Inhibition of human recombinant Myc-His10-tagged cathepsin A expressed in baculovirus infected Sf9 cells using BodipyFL labeled bradykinin as substrate incubated for 15 mins prior to substrate addition measured after 15 mins by fluorimetric analysis
T1 sequence (P10619 whole entry): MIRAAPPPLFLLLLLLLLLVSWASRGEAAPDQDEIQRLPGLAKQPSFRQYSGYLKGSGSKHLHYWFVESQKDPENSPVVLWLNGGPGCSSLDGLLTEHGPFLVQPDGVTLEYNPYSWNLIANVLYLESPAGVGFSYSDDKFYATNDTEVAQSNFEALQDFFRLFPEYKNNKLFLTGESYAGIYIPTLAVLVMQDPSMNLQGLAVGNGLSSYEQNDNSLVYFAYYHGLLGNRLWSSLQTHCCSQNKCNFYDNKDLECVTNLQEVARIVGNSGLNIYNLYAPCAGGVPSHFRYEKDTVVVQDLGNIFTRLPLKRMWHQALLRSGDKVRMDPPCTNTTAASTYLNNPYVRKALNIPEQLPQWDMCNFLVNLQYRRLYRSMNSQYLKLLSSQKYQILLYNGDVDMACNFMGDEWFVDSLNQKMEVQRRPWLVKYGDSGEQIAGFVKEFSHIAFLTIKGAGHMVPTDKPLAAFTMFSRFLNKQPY

Mus musculus [2] = assay: Cardioprotective activity against angiotensin 2-induced cardiac hypertrophy in B6.129P2-ApoE/J mouse assessed as left ventricular relaxation time at 100 mg/kg/day, po administered BID after 4 weeks (reference value: 8.73 0.41 ms); format: functional, Heart left ventricle
Mus musculus [3] = assay: Cardioprotective activity against angiotensin 2-induced cardiac hypertrophy in B6.129P2-ApoE/J mouse assessed as left ventricular end diastolic pressure at 100 mg/kg/day, po administered BID after 4 weeks (reference value: 15.49 1.95 mmHg); format: functional, Heart left ventricle
Mus musculus [4] = assay: Cardioprotective activity against angiotensin 2-induced cardiac hypertrophy in B6.129P2-ApoE/J mouse assessed as left ventricular end systolic pressure at 100 mg/kg/day, po administered BID after 4 weeks (reference value: 139.36 9.79 mmHg); format: functional, Heart left ventricle
Mus musculus [5] = assay: Cardioprotective activity against angiotensin 2-induced cardiac hypertrophy in B6.129P2-ApoE/J mouse assessed as ejection fraction at 100 mg/kg/day, po administered BID after 4 weeks (reference value: 51.14 2.49 %); format: functional, Heart
Mus musculus [6] = assay: Cardioprotective activity against angiotensin 2-induced cardiac hypertrophy in B6.129P2-ApoE/J mouse assessed as heart rate at 100 mg/kg/day, po administered BID after 4 weeks (reference value: 403.23 7.98 bpm); format: functional
Mus musculus [7] = assay: Cardioprotective activity against angiotensin 2-induced cardiac hypertrophy in B6.129P2-ApoE/J mouse assessed as mean arterial pressure at 100 mg/kg/day, po administered BID after 4 weeks (reference value: 99.03 6.82 mmHg); format: functional, Heart
Mus musculus [8] = assay: Ratio of left ventricular wet weight to body weight in B6.129P2-ApoE/J mouse at 100 mg/kg/day, po administered BID after 4 weeks (reference value: 5.99 0.28 mg/g); format: functional
Mus musculus [9] = assay: Cardioprotective activity against angiotensin 2-induced cardiac hypertrophy in B6.129P2-ApoE/J mouse assessed as left ventricular wet weight at 100 mg/kg/day, po administered BID after 4 weeks (reference value: 182.03 […]); format: functional, Heart left ventricle
Mus musculus [10] = assay: Toxicity in B6.129P2-ApoE/J mouse assessed as body weight at 100 mg/kg/day, po administered BID after 4 weeks (reference value: 30.48 0.52 g); format: organism-based; set-up: route oral; conditions: in vivo, 672 h
Rattus norvegicus [11] = assay: Antihypertensive activity in Wistar rat assessed as bradykinin-dependent diuresis at 1 mg/kg, iv administered as bolus measured as urine flow rate (reference value: 11.6 uL/min); format: functional
Rattus norvegicus [12] = assay: Effect on glomerular filtration rate in Wistar rat assessed as change in creatinine excretion at 30 mg/kg, po relative to vehicle-treated control; format: functional, organism-based; set-up: dose 30 mg/kg
Procedure, shortened: (§1)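 Male Wistar rats dosed po at 30 mg kg⁻¹ day⁻¹. Urine collected over 6 h before and after treatment. Bradykinin measured by commercial RIA; creatinine excretion also determined. Mean ± SEM, n = 9-10; paired t test.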

Rattus norvegicus [13] = assay: Antihypertensive activity in Wistar rat assessed as increase in bradykinin level in urine at 30 mg/kg, po relative to vehicle-treated control; format: functional; procedure, shortened: as §1
[14] = AUC (0 to infinity) in Sprague-Dawley rat heart at 10 mg/kg, po; format: ADME, organism-based; set-up: time infinity, dose 10 mg/kg, route oral
Procedure, shortened: (§2)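 Male Sprague-Dawley rats; single oral 10 mg/kg in glycofurol 75 (19%)/Cremophor RH40 (6%)/water (75%). Plasma and heart sampled at eight time points over 24 h, three animals per time point, nonserial design. Heart homogenized with water (2 g per 1 g tissue). Concentrations measured by LC-MS/MS with a structurally related internal standard; AUC(0-inf) taken from plasma concentration-time curves.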

[15] = Cmax in Sprague-Dawley rat heart at 10 mg/kg, po; format: ADME, organism-based; set-up: dose 10 mg/kg, route oral; procedure, shortened: as §2
[16] = AUC (0 to infinity) in Sprague-Dawley rat plasma at 10 mg/kg, po; format: ADME, organism-based; set-up: time infinity, dose 10 mg/kg, route oral; procedure, shortened: as §2
[17] = Cmax in Sprague-Dawley rat plasma at 10 mg/kg, po; format: ADME, organism-based; set-up: dose 10 mg/kg, route oral; procedure, shortened: as §2
Cytochrome P450 3A4 = Cytochrome P450 3A4 (Homo sapiens, UniProt P08684); assay: (§3) Induction of CYP3A4 relative to control; format: ADME
Cytochrome P450 3A4, sequence (P08684 whole entry): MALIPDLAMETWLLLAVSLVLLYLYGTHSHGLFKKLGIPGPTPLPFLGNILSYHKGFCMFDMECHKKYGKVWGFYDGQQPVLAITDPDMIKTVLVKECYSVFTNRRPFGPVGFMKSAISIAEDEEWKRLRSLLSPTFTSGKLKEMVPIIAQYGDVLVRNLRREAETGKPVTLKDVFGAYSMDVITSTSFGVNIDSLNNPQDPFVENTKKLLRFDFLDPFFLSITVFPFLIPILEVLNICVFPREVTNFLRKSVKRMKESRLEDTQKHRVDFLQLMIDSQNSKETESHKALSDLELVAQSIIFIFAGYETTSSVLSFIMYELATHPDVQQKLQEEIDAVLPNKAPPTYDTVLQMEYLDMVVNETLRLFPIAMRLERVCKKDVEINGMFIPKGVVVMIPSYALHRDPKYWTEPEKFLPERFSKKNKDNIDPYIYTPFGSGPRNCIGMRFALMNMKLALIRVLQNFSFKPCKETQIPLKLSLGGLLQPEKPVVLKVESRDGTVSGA

[18] = Permeability across human Caco2 cells; format: ADME, cell-based; conditions: Caco-2, read-out: permeability
CYP3A4 = CYP3A4 (Homo sapiens, UniProt P08684); assay: as §3; format: ADME; conditions: human
CYP3A4, sequence (P08684 whole entry): as above

[19] = target: Cathepsin A (Homo sapiens); assay: Inhibition of cathepsin A

Compound: Cc1ccc(C)c(-n2[nH]c(C(=O)NC(CC(=O)O)c3ccc(F)cc3)cc2=O)c1 (racemic)
IC50 [1]: 5380 nM

Compound: O=C(O)CC(NC(=O)c1cc(=O)n(-c2ccc(Cl)cc2)[nH]1)c1cc(Cl)ccc1Cl (racemic)
IC50 (Neprilysin): 300 nM | IC50 [1]: > 30000 nM

Compound: Cc1ccc(C)c(-n2[nH]c(C(=O)NC(CC(=O)O)c3ccc(-c4ccccc4)cc3)cc2=O)c1 (racemic)
IC50 [1]: 803 nM

Compound: CC(=O)S[C@@H]1CC2=CC(=O)CC[C@]2(C)[C@H]2CC[C@@]3(C)[C@@H](CC[C@@]34CCC(=O)O4)[C@H]12 [SPIRONOLACTONE]
Time (Mus musculus [2]): 7.52 ms | Activity (Mus musculus [3]): 14.93 mmHg | Activity (Mus musculus [4]): 137.39 mmHg | Activity (Mus musculus [5]): 58.59% | Activity (Mus musculus [6]): 410.78 bpm | Activity (Mus musculus [7]): 103.99 mmHg | Ratio (Mus musculus [8]): 5.07 mg/g | Activity (Mus musculus [9]): 145.96 mg | Activity (Mus musculus [10]): 28.84 g

Compound: Cc1ccccc1[C@H](CC(=O)O)NC(=O)c1cc(OC[C@H](O)C(C)(C)C)n(-c2ccccc2F)n1
Activity (Rattus norvegicus [11]): 27.7 µL/min | Activity (Rattus norvegicus [12]): inactive | fold change (FC) (Rattus norvegicus [13]): 2 | AUC(0-inf) [14]: 1600 ng·h/mL | Cmax [15]: 426 ng/mL | AUC(0-inf) [16]: 5300 ng·h/mL | Cmax [17]: 1360 ng/mL | Activity (Cytochrome P450 3A4): Not Active | Papp [18]: > 2 ×10⁻⁶ cm/s | IC50 (Neprilysin): > 1000 nM | inhibition (Neprilysin): inactive

Compound: CC(C)(C)[C@H](O)COc1cc(C(=O)N[C@@H](CC(=O)O)c2ccc(Cl)cc2Cl)nn1-c1ccccc1F
IC50 [1]: 70 nM

Compound: COc1c(Cl)c(C(=O)N[C@@H](CC(=O)O)c2ccccc2C)nn1-c1ccccc1F
IC50 [1]: 110 nM

Compound: O=C(O)CC(NC(=O)c1cc(=O)n(-c2ccc(F)cc2F)[nH]1)c1cccc(Cl)c1Cl (racemic)
IC50 [1]: 120 nM

Compound: COc1c(F)c(C(=O)N[C@@H](CC(=O)O)c2ccccc2C)nn1-c1ccccc1F
IC50 [1]: 30 nM

Compound: Cc1cccc([C@H](CC(=O)O)NC(=O)c2cc(=O)n(-c3ccccc3F)[nH]2)c1
IC50 [1]: 252 nM

Compound: CC(C)(C)C(=O)COc1cc(C(=O)N[C@@H](CC(=O)O)c2ccc(Cl)cc2Cl)nn1-c1ccccc1F
Papp [18]: > 2 ×10⁻⁶ cm/s | IC50 [1]: 60 nM

Compound: O=C(O)CC(NC(=O)c1cc(=O)n(-c2ccccc2F)[nH]1)c1ccc(-c2ccc(F)cc2)cc1 (racemic)
IC50 [1]: 25 nM

Compound: Cc1ccccc1[C@H](CC(=O)O)NC(=O)c1cc(OC[C@@H](O)C(C)(C)C)n(-c2ccccc2F)n1
IC50 [1]: 10 nM

Compound: Cc1ccc([C@H](CC(=O)O)NC(=O)c2cc(=O)n(-c3ccccc3F)[nH]2)cc1
IC50 [1]: 274 nM

Compound: CC(C)(C)[C@@H](O)COc1cc(C(=O)N[C@@H](CC(=O)O)c2ccc(Cl)cc2Cl)nn1-c1ccccc1F
Activity (Rattus norvegicus [11]): 36.5 µL/min | Activity (Rattus norvegicus [12]): inactive | fold change (FC) (Rattus norvegicus [13]): 2 | AUC(0-inf) [14]: 2600 ng·h/mL | Cmax [15]: 872 ng/mL | AUC(0-inf) [16]: 9300 ng·h/mL | Cmax [17]: 2670 ng/mL | Activity (Cytochrome P450 3A4): Not Active | Papp [18]: > 2 ×10⁻⁶ cm/s | IC50 (Neprilysin): > 1000 nM | inhibition (Neprilysin): inactive | IC50 [1]: 50 nM

Compound: Cc1ccccc1[C@H](CC(=O)O)NC(=O)c1cc(OCC2CC2)n(-c2ccccc2F)n1
Emax (CYP3A4): 72% | IC50 (Neprilysin): 27000 nM | IC50 [1]: 15 nM | IC50 [19]: 15 nM

Compound: Cc1ccccc1[C@H](CC(=O)O)NC(=O)c1cc(OCC(=O)C(C)(C)C)n(-c2ccccc2F)n1
Papp [18]: > 2 ×10⁻⁶ cm/s | IC50 [1]: 3 nM

Compound: Cc1ccc(F)cc1C(CC(=O)O)NC(=O)c1cc(=O)n(-c2ccccc2F)[nH]1 (racemic)
IC50 [1]: 76 nM

Compound: CCOc1cc(C(=O)N[C@@H](CC(=O)O)c2ccccc2C)nn1-c1ccccc1F
Emax (CYP3A4): 51% | IC50 [1]: 15 nM | IC50 [19]: 15 nM

Compound: O=C(O)C[C@H](NC(=O)c1cc(=O)n(-c2ccccc2F)[nH]1)c1ccccc1C(F)(F)F
IC50 [1]: 375 nM

Continued, values first:

IC50 (Neprilysin): < 60 nM | IC50 [1]: 100 nM
Compound: O=C(O)CC(NC(=O)c1cc(=O)n(-c2ccccc2)[nH]1)c1cccc(Cl)c1Cl (racemic)

IC50 [1]: 7800 nM
Compound: Cc1ccccc1[C@@H](CC(=O)O)NC(=O)c1cc(=O)n(-c2ccccc2)[nH]1

IC50 [1]: 100 nM
Compound: COc1cn(-c2ccccc2)nc1C(=O)N[C@@H](CC(=O)O)c1ccccc1C

IC50 [1]: 226 nM
Compound: O=C(O)CC(NC(=O)c1cc(=O)n(-c2ccccc2F)[nH]1)c1ccccc1 (racemic)

IC50 [1]: 57 nM
Compound: Cc1ccccc1[C@H](CC(=O)O)NC(=O)c1cc(=O)n(-c2ccccc2Cl)[nH]1

IC50 [1]: 102 nM
Compound: Cc1ccccc1[C@H](CC(=O)O)NC(=O)c1cc(=O)n(-c2cccc(Cl)c2)[nH]1

IC50 [1]: 357 nM
Compound: COc1ccccc1[C@H](CC(=O)O)NC(=O)c1cc(=O)n(-c2ccccc2F)[nH]1

IC50 [1]: 200 nM
Compound: O=C(O)CC(NC(=O)c1cc(=O)n(-c2ccccc2)[nH]1)c1ccc(Oc2ccccc2)cc1 (racemic)

IC50 [1]: 87 nM
Compound: Cc1ccccc1[C@H](CC(=O)O)NC(=O)c1cc(=O)n(-c2ccc(F)cc2)[nH]1

IC50 [1]: 110 nM
Compound: Cc1ccccc1[C@H](CC(=O)O)NC(=O)c1nn(-c2ccccc2)cc1O

IC50 [1]: 59 nM
Compound: Cc1ccccc1[C@H](CC(=O)O)NC(=O)c1cc(=O)n(-c2cccc(F)c2)[nH]1

IC50 [1]: 70 nM
Compound: Cc1ccccc1[C@H](CC(=O)O)NC(=O)c1cc(=O)n(-c2ccccc2)[nH]1
